Reference: ChEMBL document CHEMBL1142526, “Synthesis of new pyrazolo[5,1-c][1,2,4] benzotriazines, pyrazolo[5,1-c]pyrido[4,3-e][1,2,4] triazines and their open analogues as cytotoxic agents in normoxic and hypoxic conditions” (Bioorg Med Chem, 2008)

Tests used:
Conditions in all cases: HCT-8, 72 h
[1] = test system: HCT-8; assay: Cytotoxicity against human HCT8 cells at 100 uM after 72 hrs by SRB assay; assay type: functional
Outline: (§1)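 Single-concentration growth inhibition of HCT-8 cells: seeded at 5000/well with 24 h adherence at 37 °C in 5% CO2, then 72 h continuous drug exposure, eight replicate wells. Maximum final DMSO was 0.1%, with DMSO and MMC controls. Protein was stained with 0.4% SRB in 1% acetic acid, solubilised in 10 mM Tris and absorbance read at 540 nm.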

[2] = test system: HCT-8; assay: Cytotoxicity against human HCT8 cells at 10 uM after 72 hrs by SRB assay; assay type: functional; outline: as §1
[3] = test system: HCT-8; assay: Cytotoxicity against human HCT8 cells after 72 hrs by SRB assay; assay type: functional, cell-based
Outline: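 SRB assay on HCT-8 cells seeded at 5000/well and allowed 24 h adherence at 37 °C in 5% CO2, then given 72 h continuous exposure across a 10–100 concentration range, eight wells per condition. Maximum final DMSO was 0.1%. Fixed cells were stained with 0.4% SRB in 1% acetic acid, solubilised in 10 mM Tris and read at 540 nm. IC50 is the concentration giving a 50% reduction in net protein increase versus control.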

[O-][n+]1nc2ccnn2c2cc(-c3ccccc3)ccc21
inhibition at 100 µM [1]: 35.5% | inhibition at 10 µM [2]: 13.2%

O=C(O)c1cnn2c1n[n+]([O-])c1cnccc12
inhibition at 100 µM [1]: 11.4% | inhibition at 10 µM [2]: 13.2%

CN1CCN(c2ccc3c(c2)n2ncc(-c4ccccc4)c2n[n+]3[O-])CC1
IC50 [3]: 10 µM | IC90 [3]: > 100 µM | inhibition at 100 µM [1]: 69.6% | inhibition at 10 µM [2]: 53%

[O-][n+]1nc2ccnn2c2cc(N3CCOCC3)ccc21
inhibition at 100 µM [1]: 25.8% | inhibition at 10 µM [2]: 3.27%

CN1CCN(c2ccc3c(c2)n2nccc2n[n+]3[O-])CC1
inhibition at 100 µM [1]: 32.4% | inhibition at 10 µM [2]: 3.19%

CCOC(=O)c1cnn2c1n[n+]([O-])c1cnccc12
IC50 [3]: 23.8 µM | IC90 [3]: 49.1 µM | inhibition at 100 µM [1]: 97.4% | inhibition at 10 µM [2]: 12.7%

CCOC(=O)c1cn[nH]c1/N=[N+](/[O-])c1cnccc1O
inhibition at 100 µM [1]: 31.5% | inhibition at 10 µM [2]: 3.87%

[O-][n+]1nc2ccnn2c2cc(-c3cccs3)ccc21
inhibition at 100 µM [1]: 48.5% | inhibition at 10 µM [2]: 10.9%

CCCCCOc1ccc2c(c1)n1nccc1n[n+]2[O-]
inhibition at 100 µM [1]: 38% | inhibition at 10 µM [2]: -6.17%
